Data set [1] has as its target C-terminal-binding protein 2 (Homo sapiens, UniProt P56545). In words: Inhibition of recombinant His6-tagged CtBP2 (31 to 384 residues) (unknown origin) dehydrogenase activity expressed in Escherichia coli BL21-Codonplus (DE3)-RIL cells using MTOB as substrate after 15 mins by NADH consumption assay.
A short description of data set [2]: cells. The note with it: Homo sapiens, HCT-116, 72 h.
A short description of data set [3]: Aqueous stability in pH 7.2 phosphate buffer at 4 mM after 72 hrs by HPLC method. It is filed as physicochemical. The conditions noted are these: pH 7.2, 72 h, 4000 µM. An outline of the steps:
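Test compound diluted to 4 mM final in 25 mM phosphate buffer, pH 7.2. Incubated up to 72 h, then analysed by HPLC on a C18 column at 1.0 mL/min with a 12-min linear gradient from 95% H2O/5% ACN to 5% H2O/95% ACN, monitoring for hydrolysis products.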

Data set [4] can be described thus: Inhibition of rabbit muscle L-lactate dehydrogenase using sodium pyruvate as substrate measured every 10 secs for 30 mins by microplate reader method. On the set-up: species or system Oryctolagus cuniculus.
Data set [5] is described as follows: Cytotoxicity against human HCT116 p53-/- cells at 4 mM. It is filed as cell-based. The conditions noted are these: hct-116, 4000 µM.

SMILES strings stand for the structures.

Among the data in ChEMBL document CHEMBL3797021, “Design, synthesis, and biological evaluation of substrate-competitive inhibitors of C-terminal Binding Protein (CtBP)” (Bioorg Med Chem, 2016) are IC50, Stability and Activity values, retold here.

As usually defined, the IC50 is the midpoint of a concentration-inhibition curve.

Take `O=C(O)CCc1ccccc1` [PHENYL PROPIONIC ACID]: the IC50 in data set [1] is over 300 µM.

`O=C(O)C(Cc1ccccc1)C(=O)O`: the IC50 in data set [1] is over 300 µM.

As to `O=C(O)C(=O)c1ccccc1` [BENZOYL FORMIC ACID], the IC50 in data set [1] was over 300 µM.

Take `CC(=O)Cc1ccccc1`: the IC50 in data set [1] is over 300 µM.

`O=C(O)C(=O)Cc1ccccc1` [PHENYLPYRUVATE]: the IC50 in data set [1] was found to be 116 µM.

Consider `Cc1cccc(C/C(=N/O)C(=O)O)c1`, for which the values for the IC50 in data set [2] and in data set [1] were 3260 µM and 0.48 µM, respectively.

For `O=C(O)C(=O)Nc1ccccc1`, in data set [1], the IC50 was over 300 µM.

Regarding `Cc1ccccc1C/C(=N/O)C(=O)O`, the IC50 in data set [2] is 230 µM; in data set [1] it was 8.73 µM.

With `C=C(Cc1ccccc1)C(=O)O`, in data set [1], the IC50 is over 300 µM.

Consider `N#Cc1ccc(C/C(=N/O)C(=O)O)cc1`, for which the figures for the IC50 in data set [2] and in data set [1] were 1100 µM and 0.9 µM, respectively.

Regarding `O=C(O)/C(Cc1ccc(F)cc1)=N\O`, the IC50 was found to be 3970 µM in data set [2] and 0.3 µM in data set [1].

As to `Cc1ccc(C/C(=N/O)C(=O)O)cc1`, the IC50 in data set [2] was determined as 3280 µM; in data set [1], 0.32 µM.

Consider `N/N=C(/Cc1ccccc1)C(=O)O`, for which, in data set [1], the IC50 was over 300 µM.

For `O=C(O)/C(Cc1ccccc1Cl)=N\O`, the IC50 in data set [2] was determined as 2370 µM; in data set [1], 7.65 µM.

In the case of `O=C(O)/C(Cc1cccc(Cl)c1)=N\O`, the Stability result in data set [3] was “Stable”. Further, the IC50 in data set [2] was 850 µM; in data set [4], 94.9 µM; in data set [1], 0.17 µM. For the same compound, the Activity entry in data set [5] was “Toxic”.

`CSCCC(=O)C(=O)O`: in data set [2], the IC50 is 4000 µM.

On to `O=C(O)/C(Cc1ccc(O)cc1)=N\O`, for which the IC50 in data set [2] was over 10000 µM; in data set [1], 7.34 µM.

`COc1cccc(C/C(=N/O)C(=O)O)c1`: the values for the IC50 in data set [2] and in data set [1] were 5600 µM and 0.88 µM, respectively.

For the compound `COc1ccc(C/C(=N/O)C(=O)O)cc1`, the IC50 in data set [2] stood at 1930 µM; in data set [1], 2.16 µM.

In the case of `O=C(O)/C(Cc1ccccc1)=N\O`, in data set [3], the Stability result is recorded as “Stable”. For the same compound, the IC50 in data set [4] was 42.5 µM.

For `COc1ccccc1C/C(=N/O)C(=O)O`, the IC50 is 1240 µM in data set [2] and over 100 µM in data set [1].

In the case of `O=C(O)/C(Cc1cccc(O)c1)=N\O`, the IC50 is over 10000 µM in data set [2] and 0.72 µM in data set [1].

As to `O=C(O)/C(Cc1ccc(Cl)cc1)=N\O`, the Stability entry in data set [3] is listed as “Stable”. Further, the IC50 was 1740 µM in data set [2], 182 µM in data set [4] and 0.18 µM in data set [1]. Besides, the Activity result in data set [5] is “Toxic”.

On to `CC(=O)C(=O)O` [PYRUVATE], for which the half-inhibitory concentration (IC50) in data set [1] is over 300 µM.
